Where only a bound is given, the exact number is not on record here.

For 22 compounds, IC50 results are on record in ChEMBL document CHEMBL3994667, “Small Molecule Lysyl Oxidase-like 2 (LOXL2) Inhibitors: The Identification of an Inhibitor Selective for LOXL2 over LOX” (ACS Med Chem Lett, 2017).

Experiment [1] has as its target T1, Lysyl oxidase homolog 2 (Homo sapiens, UniProt Q9Y4K0).
T1 sequence (Q9Y4K0 whole entry): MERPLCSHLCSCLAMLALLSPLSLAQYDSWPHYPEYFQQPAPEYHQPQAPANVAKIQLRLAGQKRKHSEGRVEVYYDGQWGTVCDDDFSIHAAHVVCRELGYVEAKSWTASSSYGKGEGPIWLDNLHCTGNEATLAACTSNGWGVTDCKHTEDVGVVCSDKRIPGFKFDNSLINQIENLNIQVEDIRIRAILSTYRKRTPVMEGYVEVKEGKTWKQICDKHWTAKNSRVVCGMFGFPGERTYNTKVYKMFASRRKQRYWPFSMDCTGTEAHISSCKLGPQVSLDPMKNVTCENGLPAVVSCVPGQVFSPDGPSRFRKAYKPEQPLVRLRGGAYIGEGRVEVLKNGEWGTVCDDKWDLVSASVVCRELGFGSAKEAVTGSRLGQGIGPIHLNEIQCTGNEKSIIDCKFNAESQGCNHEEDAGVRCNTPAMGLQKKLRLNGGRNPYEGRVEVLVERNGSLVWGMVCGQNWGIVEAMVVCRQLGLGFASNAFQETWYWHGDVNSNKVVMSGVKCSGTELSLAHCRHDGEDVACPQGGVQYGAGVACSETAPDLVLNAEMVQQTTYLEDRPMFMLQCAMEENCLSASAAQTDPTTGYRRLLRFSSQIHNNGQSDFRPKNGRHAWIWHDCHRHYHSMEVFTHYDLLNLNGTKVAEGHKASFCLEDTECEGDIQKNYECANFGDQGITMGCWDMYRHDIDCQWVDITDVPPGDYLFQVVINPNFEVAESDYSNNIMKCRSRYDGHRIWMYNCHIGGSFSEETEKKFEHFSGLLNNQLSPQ
The experiment in a line: Inhibition of full length recombinant human LOXL2 expressed in CHO cells assessed as reduction in H2O2 production using DAP as substrate preincubated for 2 hrs followed by substrate addition measured every 2 minutes for 50 minutes by Amplex red dye based fluorescence assay.

The target in experiment [2] is T2, Lysyl oxidase homolog 2 (Rattus norvegicus, UniProt B5DF27).
T2 sequence (B5DF27 whole entry): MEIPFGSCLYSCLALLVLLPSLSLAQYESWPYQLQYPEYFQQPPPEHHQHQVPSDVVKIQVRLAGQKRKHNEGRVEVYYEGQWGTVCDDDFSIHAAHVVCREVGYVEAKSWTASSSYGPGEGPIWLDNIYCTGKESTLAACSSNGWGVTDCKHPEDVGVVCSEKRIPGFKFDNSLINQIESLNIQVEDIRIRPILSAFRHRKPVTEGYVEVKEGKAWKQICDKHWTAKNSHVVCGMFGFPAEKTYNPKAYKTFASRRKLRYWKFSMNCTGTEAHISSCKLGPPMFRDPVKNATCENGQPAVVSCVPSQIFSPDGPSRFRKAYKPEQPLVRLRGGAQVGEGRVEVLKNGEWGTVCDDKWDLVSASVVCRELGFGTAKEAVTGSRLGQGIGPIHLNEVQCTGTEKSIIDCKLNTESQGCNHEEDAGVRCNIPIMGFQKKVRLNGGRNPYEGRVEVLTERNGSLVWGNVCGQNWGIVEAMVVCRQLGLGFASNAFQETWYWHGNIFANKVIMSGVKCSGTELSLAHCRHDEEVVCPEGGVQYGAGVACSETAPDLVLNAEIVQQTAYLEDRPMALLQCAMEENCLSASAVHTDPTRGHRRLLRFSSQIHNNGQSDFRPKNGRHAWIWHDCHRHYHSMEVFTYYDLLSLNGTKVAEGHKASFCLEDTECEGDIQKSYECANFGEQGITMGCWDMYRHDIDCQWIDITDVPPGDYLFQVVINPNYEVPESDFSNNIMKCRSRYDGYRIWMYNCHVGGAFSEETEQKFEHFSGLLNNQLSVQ
The experiment in a line: Inhibition of full length recombinant rat LOXL2 expressed in CHO cells assessed as reduction in H2O2 production using DAP as substrate preincubated for 2 hrs followed by substrate addition measured every 2 minutes for 50 minutes in presence of BSA by Amplex red dye based fluorescence assay. In short, it runs like this: (§1)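 Rodent LOXL2 is tested under the same conditions as the BSA-supplemented assay: conditioned media plus BSA, with DAP as substrate and Amplex Red detection of H2O2. Species are mouse and rat. IC50 is the geometric mean x/÷ geometric standard deviation from 3 determinations.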

Experiment [3] concerns the target T1, Lysyl oxidase homolog 2. The experiment in a line: Inhibition of full length recombinant human LOXL2 expressed in CHO cells assessed as reduction in H2O2 production using DAP as substrate preincubated for 2 hrs followed by substrate addition measured every 2 minutes for 50 minutes in presence of BSA by Amplex red dye based fluorescence assay. The procedure, abridged: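 Serum-free concentrated conditioned medium from CHO cells stably expressing human LOXL2, supplemented with BSA. Compounds preincubated for 2 h (the screening preincubation time). Substrate was 1,5-diaminopentane, and the H2O2 formed was detected with Amplex Red. IC50 given as geometric mean x/÷ geometric SD over N determinations.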

In experiment [4] the target is T3, Lysyl oxidase homolog 2 (Mus musculus, UniProt P58022).
T3 sequence (P58022 whole entry): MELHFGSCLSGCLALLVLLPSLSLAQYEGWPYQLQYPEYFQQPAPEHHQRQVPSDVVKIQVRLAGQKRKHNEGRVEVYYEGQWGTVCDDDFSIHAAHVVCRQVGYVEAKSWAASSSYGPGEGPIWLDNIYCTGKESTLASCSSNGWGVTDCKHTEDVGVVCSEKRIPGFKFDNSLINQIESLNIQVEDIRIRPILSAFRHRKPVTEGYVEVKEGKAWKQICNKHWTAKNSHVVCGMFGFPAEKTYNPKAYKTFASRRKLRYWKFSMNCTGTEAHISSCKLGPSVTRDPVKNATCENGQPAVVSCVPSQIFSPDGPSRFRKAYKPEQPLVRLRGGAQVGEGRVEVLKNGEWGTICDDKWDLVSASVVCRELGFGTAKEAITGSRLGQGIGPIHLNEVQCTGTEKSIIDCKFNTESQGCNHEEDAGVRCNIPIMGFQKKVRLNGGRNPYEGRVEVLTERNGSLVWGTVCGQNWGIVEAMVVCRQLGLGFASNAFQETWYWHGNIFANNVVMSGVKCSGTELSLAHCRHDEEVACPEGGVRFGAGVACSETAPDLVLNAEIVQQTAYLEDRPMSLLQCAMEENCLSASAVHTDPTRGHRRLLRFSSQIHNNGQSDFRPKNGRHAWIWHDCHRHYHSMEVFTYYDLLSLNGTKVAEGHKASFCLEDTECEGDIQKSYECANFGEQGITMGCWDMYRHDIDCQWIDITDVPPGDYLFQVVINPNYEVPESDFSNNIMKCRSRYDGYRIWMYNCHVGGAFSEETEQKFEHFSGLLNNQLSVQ
The experiment in a line: Inhibition of full length recombinant mouse LOXL2 expressed in CHO cells assessed as reduction in H2O2 production using DAP as substrate preincubated for 2 hrs followed by substrate addition measured every 2 minutes for 50 minutes in presence of BSA by Amplex red dye based fluorescence assay. It counts as cell-based. In short, it runs like this:
as §1

Another experiment deals with T4, Protein-lysine 6-oxidase (Homo sapiens, UniProt P28300).
T4 sequence (P28300 whole entry): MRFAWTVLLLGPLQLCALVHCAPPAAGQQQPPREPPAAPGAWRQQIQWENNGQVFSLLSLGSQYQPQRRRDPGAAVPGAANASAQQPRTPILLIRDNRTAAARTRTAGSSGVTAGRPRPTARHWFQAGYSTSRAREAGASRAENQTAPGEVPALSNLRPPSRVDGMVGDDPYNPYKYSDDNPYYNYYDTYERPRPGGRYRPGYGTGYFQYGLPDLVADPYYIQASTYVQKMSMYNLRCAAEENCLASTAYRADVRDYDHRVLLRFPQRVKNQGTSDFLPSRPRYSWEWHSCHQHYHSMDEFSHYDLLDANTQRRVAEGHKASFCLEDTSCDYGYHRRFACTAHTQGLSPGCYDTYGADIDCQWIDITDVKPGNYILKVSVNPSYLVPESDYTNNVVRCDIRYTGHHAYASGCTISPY
The experiment in a line: Inhibition of full length recombinant human LOX expressed in HEK cells assessed as reduction in H2O2 production using DAP as substrate preincubated for 2 hrs followed by substrate addition measured every 2 minutes for 50 minutes in presence of BSA by Amplex red dye based fluorescence assay. The procedure, abridged: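 Enzyme source: serum-free conditioned media from HEK cells stably expressing human LOX, with BSA added to give measurable activity. Activity is measured as H2O2 from oxidative deamination of 1,5-diaminopentane (DAP), read by Amplex Red. IC50 is given as geometric mean x/÷ geometric standard deviation, with N-values reported.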

Experiment [5] has as its target T1, Lysyl oxidase homolog 2. The experiment in a line: Inhibition of full length recombinant human LOXL2 expressed in CHO cells assessed as reduction in H2O2 production using DAP as substrate preincubated for 15 mins followed by substrate addition measured every 2 minutes for 50 minutes by Amplex red dye based fluorescence assay. In short, it runs like this:
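Enzyme source: serum-free concentrated conditioned medium from CHO cells stably expressing human LOXL2. Inhibitor preincubated with enzyme for 15 min, then 1,5-diaminopentane (DAP) added. H2O2 from oxidative deamination read by Amplex Red. IC50 reported as geometric mean x/÷ geometric SD, with N given.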

For the compound `COC(=O)c1cccc(CN)c1`, at Lysyl oxidase homolog 2 [1], the 50% inhibitory concentration (IC50) was 3540 nM. On the same count and under the same terms, for `NCc1ccc([N+](=O)[O-])cc1` the value was 719 nM.

As for `NCc1ccc(F)cc1`, the IC50 on Lysyl oxidase homolog 2 [1] is 26000 nM. Still for that read-out and setting: for `NCCc1ccncc1` the value was 8210 nM; for `NCc1cc(-c2cccnc2)ncc1C(F)(F)F`, above 31000 nM; for `NCc1ccnc(-n2ccnc2)c1`, 203 nM. On to `N#CCCN`, for which the half-maximal inhibitory concentration (IC50) on Lysyl oxidase homolog 2 [2] stood at 127 nM; on Lysyl oxidase homolog 2 [3] it was 83 nM; at Lysyl oxidase homolog 2 [4] it was 128 nM; at Protein-lysine 6-oxidase, 550 nM; at Lysyl oxidase homolog 2 [5], 243 nM; on Lysyl oxidase homolog 2 [1] it was 66 nM. With `NCc1ccnc(F)c1`, the half-maximal inhibitory concentration (IC50) at Lysyl oxidase homolog 2 [1] amounted to 385 nM. Still for that read-out and setting: for `N#Cc1ccc(CN)cc1` the value was 670 nM.

In the case of `CNCc1ccc(C#N)cc1`, the half-inhibitory concentration (IC50) at Lysyl oxidase homolog 2 [1] was above 100000 nM. Same read-out and setting: for `NCc1ccccc1` [BENZYLAMINE] the value was 64700 nM; for `N=C(N)c1cccc(CN)c1`, 4970 nM. Regarding `NCCc1ccccc1` [PHENETHYLAMINE], the 50% inhibitory concentration (IC50) at Lysyl oxidase homolog 2 [1] amounted to 60100 nM. Same read-out and setting: for `NCc1ccnc(-c2cccnc2)c1` the value was 321 nM. The same measure, in the same setting: for `NCc1ccc(N)cc1` the value was 47000 nM; for `NCc1ccc(-c2nccs2)cc1`, 902 nM. Same read-out and setting: for `NCc1ccnc2ccccc12` the value was 6040 nM; for `NCc1ccncc1`, 1220 nM.

As for `N[C@@H]1C[C@H]1c1ccccc1.N[C@H]1C[C@@H]1c1ccccc1` [TRANYLCYPROMINE], the half-inhibitory concentration (IC50) at Lysyl oxidase homolog 2 [1] was above 100000 nM.

`NCc1ccncc1F`: on Lysyl oxidase homolog 2 [1], the IC50 turned out to be 431 nM. The same measure, in the same setting: the figure for `N=C(N)c1ccc(CN)cc1` is 1110 nM; for `COC(=O)c1ccc(CN)cc1` it is 3620 nM.
